The values that follow come from ChEMBL document CHEMBL1138326, “Structure-based design, synthesis, and biological evaluation of indomethacin derivatives as cyclooxygenase-2 inhibiting nitric oxide donors” (J Med Chem, 2007).

Experiment [1] addresses T1, Prostaglandin G/H synthase 1 (Homo sapiens, UniProt P23219). The experiment can be described thus: Inhibition of COX1 in human whole blood assessed as effect on A23187-induced thromboxane B2 production at 100 uM relative to control; values are per cent of control.
Experiment [2] has as its target T1, Prostaglandin G/H synthase 1. The experiment can be described thus: Inhibition of COX1 in human whole blood assessed as effect on A23187-induced thromboxane B2 production at 1 uM relative to control; values are per cent of control.
For experiment [3] the target is unchanged. The experiment can be described thus: Inhibition of COX1 in human whole blood assessed as effect on A23187-induced thromboxane B2 production at 3 uM relative to control; values are per cent of control.
Experiment [4] concerns the target T2, Prostaglandin G/H synthase 2 (Homo sapiens) (UniProt P35354).
T2 sequence (whole entry): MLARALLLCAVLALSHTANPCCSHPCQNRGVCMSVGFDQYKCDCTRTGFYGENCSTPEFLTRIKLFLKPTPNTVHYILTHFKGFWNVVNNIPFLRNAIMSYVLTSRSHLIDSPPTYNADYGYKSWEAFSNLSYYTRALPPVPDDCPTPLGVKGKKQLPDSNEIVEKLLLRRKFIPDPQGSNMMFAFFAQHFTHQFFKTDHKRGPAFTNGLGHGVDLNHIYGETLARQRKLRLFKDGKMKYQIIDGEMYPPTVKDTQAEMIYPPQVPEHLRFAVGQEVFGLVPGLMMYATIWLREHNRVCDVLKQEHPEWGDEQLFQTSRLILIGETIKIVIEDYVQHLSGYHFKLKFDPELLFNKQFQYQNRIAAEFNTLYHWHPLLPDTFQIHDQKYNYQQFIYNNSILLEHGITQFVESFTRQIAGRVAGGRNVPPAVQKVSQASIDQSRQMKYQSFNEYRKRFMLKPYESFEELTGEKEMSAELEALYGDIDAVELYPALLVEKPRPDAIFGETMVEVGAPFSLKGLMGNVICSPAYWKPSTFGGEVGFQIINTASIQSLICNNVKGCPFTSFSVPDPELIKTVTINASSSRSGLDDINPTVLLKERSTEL
The experiment can be described thus: Inhibition of COX2 in human whole blood assessed as effect on LPS-induced thromboxane B2 production at 30 uM relative to control; values are per cent of control.

The target of experiment [5] is T1, Prostaglandin G/H synthase 1. As to the kind of experiment: Inhibition of COX1 in human whole blood assessed as effect on A23187-induced thromboxane B2 production at 10 uM relative to control; values are per cent of control.
Experiment [6] shares this target. As to the kind of experiment: Inhibition of COX1 in human whole blood assessed as effect on A23187-induced thromboxane B2 production. The experiment is classed as tissue-based.
The species entered for a further experiment is Homo sapiens. As to the kind of experiment: Selectivity for human COX2 over human COX1.
Experiment [7] has as its target T1, Prostaglandin G/H synthase 1. The experiment can be described thus: Inhibition of COX1 in human whole blood assessed as effect on A23187-induced thromboxane B2 production at 30 uM relative to control; values are per cent of control.
The test system of a further experiment is Rattus norvegicus. As to the kind of experiment: Antiinflammatory activity against intrapouch dosed Sprague-Dawley rat carrageenan air-pouch model assessed as reduction of prostaglandin E2 at 45 umol/kg. The arrangement: scale not given: the % may be the effect or the level left. The experiment is classed as functional. The essentials:
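Air pouch made with 20 mL sterile air sc on day -6 and 10 mL more on day -3; rats fasted 18 h. Compound in 0.5% methocel injected into the pouch 1 h before carrageenan (1 mL of 1.0% in saline). After 4 h, exudate recovered with PBS/heparin and assayed for PGE2 by enzyme immunoassay.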

T1 sequence (P23219 whole entry): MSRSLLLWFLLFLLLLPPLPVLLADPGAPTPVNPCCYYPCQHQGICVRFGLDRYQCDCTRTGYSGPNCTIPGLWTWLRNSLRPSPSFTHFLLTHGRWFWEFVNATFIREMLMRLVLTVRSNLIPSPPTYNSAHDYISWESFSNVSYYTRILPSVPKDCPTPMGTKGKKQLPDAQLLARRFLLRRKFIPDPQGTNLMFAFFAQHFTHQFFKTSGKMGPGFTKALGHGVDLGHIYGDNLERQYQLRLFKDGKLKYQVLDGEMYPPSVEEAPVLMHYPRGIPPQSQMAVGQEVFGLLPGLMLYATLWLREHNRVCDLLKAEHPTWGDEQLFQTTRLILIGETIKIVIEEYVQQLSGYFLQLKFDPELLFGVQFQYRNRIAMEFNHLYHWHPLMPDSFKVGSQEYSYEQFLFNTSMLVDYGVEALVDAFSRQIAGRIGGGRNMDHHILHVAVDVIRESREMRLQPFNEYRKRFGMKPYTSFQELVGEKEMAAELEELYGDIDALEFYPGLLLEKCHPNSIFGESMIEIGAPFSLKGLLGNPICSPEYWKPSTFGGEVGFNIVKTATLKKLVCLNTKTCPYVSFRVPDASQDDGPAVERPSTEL

As for `Cc1c(CC(=O)O)c2cc(O)ccc2n1C(=O)c1ccc(Cl)cc1`, the residual activity turned out to be 18% in experiment [1]; 100% in experiment [2]; 80% in experiment [3]; 0% in experiment [4]; 55% in experiment [5].
In the case of `COc1ccc2c(c1)c(CC(=O)N(OC(C)=O)C(C)=O)c(C)n2C(=O)c1ccc(Cl)cc1`, the figures for the residual activity in [1], in experiment [2] and in [5] were 6%, 39% and 14%, respectively. The IC50 (in general, the concentration that inhibits the measured activity by half) in experiment [6] is below 1000 nM.
For `COc1ccc2c(c1)c(CC(=O)NCCCO[N+](=O)[O-])c(C)n2Cc1ccc(S(C)(=O)=O)cc1`, the residual activity in experiment [1] stood at 53%.
Still for that read-out and setting: to `COc1ccc2c(c1)c(CCOC(=O)NS(=O)(=O)OCCCO[N+](=O)[O-])c(C)n2C(=O)c1ccc(Cl)cc1` belongs 44%; to `CCOC(=O)Cc1c(C)n(CC2CCCCC2)c2ccc(OC)cc12`, 85%.
On to `COc1ccc2c(c1)c(CCOC(=O)NCCCO[N+](=O)[O-])c(C)n2C(=O)c1ccc(Cl)cc1`, for which the residual activity in experiment [1] worked out at 62%; in experiment [2] it was 83%; in experiment [5], 74%.
As to `Cc1c(CC(=O)NCCCO[N+](=O)[O-])c2cc(OS(N)(=O)=O)ccc2n1C(=O)c1ccc(Cl)cc1`, the residual activity in experiment [1] was 65%; in experiment [2] it was 100%; in [4] it was 46%; in experiment [5], 92%. In the experiment filed under Homo sapiens, the Ratio IC50 was above 4. In [6], the concentration for half-maximal inhibition (IC50) was above 100000 nM.
Consider `COc1ccc2c(c1)c(CCO[N+](=O)[O-])c(C)n2C(=O)c1ccc(Cl)cc1`, for which the residual activity in experiment [1] turned out to be 15%; in [2], 69%; in experiment [5] it was 73%.
As to `COc1ccc2c(c1)c(CCOC(=O)NS(=O)(=O)NCCCO[N+](=O)[O-])c(C)n2C(=O)c1ccc(Cl)cc1`, the residual activity in experiment [1] came to 61%; in experiment [2], 100%; in experiment [5], 100%.
For the compound `COc1ccc2c(c1)c(CCNC(=O)NCCCO[N+](=O)[O-])c(C)n2C(=O)c1ccc(Cl)cc1`, the residual activity in [1] came to 2%; in experiment [2], 93%; in [5], 29%. In addition, in the experiment listed under Homo sapiens, the Ratio IC50 is 0.3. Moreover, the half-inhibitory concentration (IC50) in [6] is 3000 nM.
For `COc1ccc2c(c1)c(CC(=O)NO)c(C)n2C(=O)c1ccc(Cl)cc1` [OXAMETACIN], the residual activity turned out to be 2% in [1], 84% in experiment [2] and 29% in [5]. The half-maximal inhibitory concentration (IC50) in experiment [6] amounted to 2800 nM.
Turning to `COc1ccc2c(c1)c(CCO)c(C)n2C(=O)c1ccc(Cl)cc1`, the residual activity in experiment [1] was found to be 0%; in [2], 76%; in experiment [3] it was 18%; in experiment [5], 16%. Besides, the 50% inhibitory concentration (IC50) in experiment [6] turned out to be 2300 nM.
Consider `COc1ccc2c(c1)c(CC(=O)NOCc1ccccc1)c(C)n2C(=O)c1ccc(Cl)cc1`, for which the residual activity in experiment [1] came to 0%. Further, the IC50 in experiment [6] is below 300 nM.
As to `Cc1c(CC(=O)NCCCO[N+](=O)[O-])c2cc(O)ccc2n1C(=O)c1ccc(Cl)cc1`, the residual activity in [1] amounted to 1%; in experiment [7], 1%; in experiment [3], 74%; in [4] it was 2%; in [5], 27%. Besides, the IC50 in [6] came to 4700 nM.
`COc1ccc2c(c1)c(CCP(=O)(O)O)c(C)n2C(=O)c1ccc(Cl)cc1`: the residual activity in [1] is 76%.
Turning to `COc1ccc2c(c1)c(CC(=O)NCC(C)(C)CO[N+](=O)[O-])c(C)n2C(=O)c1ccc(Cl)cc1`, the residual activity turned out to be 3% in experiment [1]; 78% in experiment [2]; 3% in experiment [7]; 45% in [3]; 25% in [5]. Moreover, the IC50 in experiment [6] was determined as 2600 nM.
Regarding `COc1ccc2c(c1)c(CCO)c(C)n2CC1CCCCC1`, the residual activity in experiment [1] is 95%.
For `COc1ccc2c(c1)c(CCNC(=O)c1ccc(CO[N+](=O)[O-])cc1)c(C)n2C(=O)c1ccc(Cl)cc1`, the IC50 in [6] is below 1000 nM.
As for `COc1cc2c(CC(=O)O)c(C)n(C(=O)c3ccc(Cl)cc3)c2cc1Cl`, the residual activity was 13% in experiment [1]; 61% in experiment [2]; 2% in [7]; 41% in experiment [3]; 0% in [4]; 24% in experiment [5]. The Ratio IC50 in the experiment filed under Homo sapiens turned out to be 0.4. Besides, in experiment [6], the concentration for half-maximal inhibition (IC50) was 1600 nM.
As to `COc1ccc2c(c1)c(CCNS(=O)(=O)c1ccc(CO[N+](=O)[O-])cc1)c(C)n2C(=O)c1ccc(Cl)cc1`, the residual activity turned out to be 12% in [1], 68% in experiment [2] and 23% in experiment [5]. For the same compound, the half-maximal inhibitory concentration (IC50) in experiment [6] came out at 1900 nM.
As for `COc1ccc2c(c1)c(CC(=O)O)c(C)n2C(=O)c1ccc(Cl)cc1` [INDOMETHACIN], the Activity in the experiment with Rattus norvegicus is 97%.
Regarding `COc1ccc2c(c1)c(CC(=O)NC(CO[N+](=O)[O-])(CO[N+](=O)[O-])CO[N+](=O)[O-])c(C)n2C(=O)c1ccc(Cl)cc1`, the residual activity in experiment [1] was 1%; in [2], 50%; in experiment [3], 16%; in experiment [5], 11%. For the same compound, in experiment [6], the IC50 was 1200 nM.
For the compound `COc1ccc2c(c1)c(CC(=O)NCCCO[N+](=O)[O-])c(C)n2CC1CCCCC1`, the residual activity in experiment [1] was 100%.
As for `COc1ccc2c(c1)c(CCO[N+](=O)[O-])c(C)n2CC1CCCCC1`, the residual activity in [1] stood at 93%.
In the case of `COc1ccc2c(c1Cl)c(CC(=O)OCc1ccccc1)c(C)n2C(=O)c1ccc(Cl)cc1`, the residual activity in [1] amounted to 65%. The concentration for half-maximal inhibition (IC50) in experiment [6] was above 100000 nM.
With `COc1ccc2c(c1)c(CCN)c(C)n2C(=O)c1ccc(Cl)cc1`, the residual activity in [1] came out at 1%; in experiment [2], 100%; in experiment [4], 78%; in experiment [5] it was 100%. Moreover, in [6], the IC50 was above 10000 nM.
On to `COc1ccc2c(c1)c(CC(=O)NOCCO)c(C)n2C(=O)c1ccc(Cl)cc1`, for which the residual activity in [1] is 1%; in experiment [3], 20%; in experiment [5], 3%. In addition, the IC50 in experiment [6] was below 1000 nM.
For `COc1ccc2c(c1)c(CC(=O)O)c(C)n2CC1CCCCC1`, the residual activity in experiment [1] was 85%.
With `COc1ccc2c(c1)c(CC(=O)NOC(C)=O)c(C)n2C(=O)c1ccc(Cl)cc1`, the residual activity in [1] turned out to be 7%; in experiment [2], 68%; in experiment [5], 34%. Also, the half-maximal inhibitory concentration (IC50) in experiment [6] worked out at 3600 nM.
In the case of `COc1cc2c(CC(=O)OCc3ccccc3)c(C)n(C(=O)c3ccc(Cl)cc3)c2cc1Cl`, in [1], the residual activity was 58%. Further, the IC50 in [6] was above 100000 nM.
Regarding `Cc1c(CC(=O)NCCCO)c2cc(O)ccc2n1C(=O)c1ccc(Cl)cc1`, the residual activity in experiment [1] came to 8%; in experiment [2], 83%; in experiment [7], 7%; in experiment [3], 58%; in [4], 4%; in [5], 40%. In addition, the IC50 in [6] was 5400 nM.
With `COc1ccc2c(c1)c(CC(=O)O)c(C)n2Cc1ccc(S(C)(=O)=O)cc1`, the residual activity in [1] was 87%.
For the compound `COc1ccc2c(c1)c(CC(=O)NCCCCO)c(C)n2C(=O)c1ccc(Cl)cc1`, the residual activity in experiment [1] is 1%; in [2], 64%; in experiment [3], 46%; in [5], 23%. Also, the Ratio IC50 in the experiment listed under Homo sapiens came out at 2. For the same compound, in [6], the IC50 was determined as 2400 nM.
